Source: ChEMBL document CHEMBL4049434, “Radiolabeled Dibenzodiazepinone-Type Antagonists Give Evidence of Dualsteric Binding at the M2 Muscarinic Acetylcholine Receptor” (J Med Chem, 2017)
The source made the active and inactive calls. No cut-off for these calls is given here.

Tests used:
[1] = biological target: T1, Muscarinic acetylcholine receptor M2 (Homo sapiens) (UniProt P08172); assay: (§1) Competitive antagonist activity at human muscarinic acetylcholine receptor M2 expressed in HEK293 cells coexpressing HA tagged Galpha-protein qi5 assessed as inhibition of 1 uM carbachol-induced IP1 accumulation preincubated for 30 mins followed by carbachol addition measured after 1 hr by HTRF assay; format: functional, cell-based
T1 sequence (whole entry): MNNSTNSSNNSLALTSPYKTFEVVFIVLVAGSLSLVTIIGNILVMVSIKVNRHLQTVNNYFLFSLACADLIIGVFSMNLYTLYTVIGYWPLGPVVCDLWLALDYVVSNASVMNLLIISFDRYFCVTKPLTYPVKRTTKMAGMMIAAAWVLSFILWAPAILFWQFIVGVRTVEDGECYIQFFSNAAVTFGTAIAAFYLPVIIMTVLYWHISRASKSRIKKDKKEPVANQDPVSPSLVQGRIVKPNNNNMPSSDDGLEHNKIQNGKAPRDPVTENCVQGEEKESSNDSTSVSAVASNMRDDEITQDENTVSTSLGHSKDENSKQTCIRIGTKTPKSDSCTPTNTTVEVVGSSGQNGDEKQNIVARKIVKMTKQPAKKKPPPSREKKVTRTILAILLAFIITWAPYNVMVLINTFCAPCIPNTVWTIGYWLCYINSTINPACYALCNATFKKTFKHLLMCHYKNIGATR
In short: (§2)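 HEK-293 transiently cotransfected with human M2R and Gαqi5-HA. Cells preincubated 30 min with antagonist, then carbachol added (final 0.1, 0.3, 1 or 10 μM), 1 h at 37 °C. IP1 detected by HTRF (620/670 nm emission, 330 nm excitation). At least four independent experiments, each in duplicate.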

[2] = biological target: T2, Muscarinic acetylcholine receptor M2 (Homo sapiens, UniProt P08172); assay: as §1; format: functional, cell-based; in short: as §2
T2 sequence (P08172 whole entry): T1 sequence (whole entry)

[3] = biological target: T1, Muscarinic acetylcholine receptor M2 (Homo sapiens); assay: Binding affinity to human muscarinic acetylcholine receptor M2 expressed in CHOK9 cells assessed as dissociation rate constant after 105 mins by liquid scintillation counting assay; format: cell-based; details: tested as the 3H-labelled form
[4] = biological target: T3, Muscarinic acetylcholine receptor M4 (Homo sapiens, UniProt P08173); assay: Displacement of [3H]NMS from human muscarinic acetylcholine receptor M4 expressed in CHOK9 cells after 3 hrs by liquid scintillation counting assay; format: cell-based
T3 sequence (P08173 whole entry): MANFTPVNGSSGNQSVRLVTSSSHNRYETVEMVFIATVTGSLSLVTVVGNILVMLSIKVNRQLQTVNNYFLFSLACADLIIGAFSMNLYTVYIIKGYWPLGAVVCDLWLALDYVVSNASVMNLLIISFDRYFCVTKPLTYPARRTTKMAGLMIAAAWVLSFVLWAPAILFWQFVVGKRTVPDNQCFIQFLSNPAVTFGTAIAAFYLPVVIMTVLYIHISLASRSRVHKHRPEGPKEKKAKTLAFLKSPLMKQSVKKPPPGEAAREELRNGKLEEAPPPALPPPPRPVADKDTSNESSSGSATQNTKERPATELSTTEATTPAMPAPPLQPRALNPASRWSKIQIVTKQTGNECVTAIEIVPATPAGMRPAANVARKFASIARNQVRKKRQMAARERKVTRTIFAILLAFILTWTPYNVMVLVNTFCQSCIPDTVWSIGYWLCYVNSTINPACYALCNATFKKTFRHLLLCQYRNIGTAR

[5] = biological target: T4, Muscarinic acetylcholine receptor M5 (Homo sapiens, UniProt P08912); assay: Displacement of [3H]NMS from human muscarinic acetylcholine receptor M5 expressed in CHOK9 cells after 3 hrs by liquid scintillation counting assay; format: cell-based
T4 sequence (P08912 whole entry): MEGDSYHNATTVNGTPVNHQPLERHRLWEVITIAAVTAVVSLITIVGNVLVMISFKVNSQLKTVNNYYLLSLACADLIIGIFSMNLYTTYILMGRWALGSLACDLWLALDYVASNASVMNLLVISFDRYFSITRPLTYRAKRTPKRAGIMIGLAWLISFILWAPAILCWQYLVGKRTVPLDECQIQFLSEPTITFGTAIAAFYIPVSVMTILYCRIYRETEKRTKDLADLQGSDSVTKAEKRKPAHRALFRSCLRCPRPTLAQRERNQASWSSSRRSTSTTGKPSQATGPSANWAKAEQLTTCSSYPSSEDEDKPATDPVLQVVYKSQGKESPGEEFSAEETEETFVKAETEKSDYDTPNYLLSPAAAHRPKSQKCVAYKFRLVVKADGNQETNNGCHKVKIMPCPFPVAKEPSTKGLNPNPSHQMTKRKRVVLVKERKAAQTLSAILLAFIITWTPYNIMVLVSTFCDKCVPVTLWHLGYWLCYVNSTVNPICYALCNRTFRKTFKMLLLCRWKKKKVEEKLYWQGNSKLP

[6] = biological target: Muscarinic acetylcholine receptor M3 (Homo sapiens, UniProt P20309); assay: Displacement of [3H]NMS from human muscarinic acetylcholine receptor M3 expressed in CHOK9 cells after 3 hrs by liquid scintillation counting assay; format: cell-based
Muscarinic acetylcholine receptor M3, sequence (P20309 whole entry): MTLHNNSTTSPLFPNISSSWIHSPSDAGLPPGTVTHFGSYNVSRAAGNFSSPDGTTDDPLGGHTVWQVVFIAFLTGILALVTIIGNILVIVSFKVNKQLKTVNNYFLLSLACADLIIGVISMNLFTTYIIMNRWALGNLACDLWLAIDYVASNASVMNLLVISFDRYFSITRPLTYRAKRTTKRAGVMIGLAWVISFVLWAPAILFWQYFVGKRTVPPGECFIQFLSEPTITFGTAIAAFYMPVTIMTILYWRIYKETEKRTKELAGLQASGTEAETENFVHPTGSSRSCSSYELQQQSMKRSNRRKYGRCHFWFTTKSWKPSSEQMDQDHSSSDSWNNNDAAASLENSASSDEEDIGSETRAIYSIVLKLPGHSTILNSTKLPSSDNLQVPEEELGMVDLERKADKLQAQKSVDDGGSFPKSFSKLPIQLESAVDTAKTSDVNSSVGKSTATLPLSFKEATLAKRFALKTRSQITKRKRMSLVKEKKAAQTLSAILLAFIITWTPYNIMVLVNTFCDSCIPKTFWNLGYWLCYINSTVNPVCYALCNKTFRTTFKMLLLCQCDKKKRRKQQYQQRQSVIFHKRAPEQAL

[7] = biological target: T1, Muscarinic acetylcholine receptor M2 (Homo sapiens); assay: Agonist activity at human muscarinic acetylcholine receptor M2 expressed in HEK293 cells coexpressing HA tagged Galpha-protein qi5 assessed as induction of IP1 accumulation measured after 1 hr by HTRF assay; format: functional, cell-based
In short: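 HEK-293 transiently cotransfected with human M2R and Gαqi5-HA, seeded 24 h before assay (10000 cells/well). Compounds in stimulation buffer (1 pM–100 μM final) 1 h at 37 °C; IP1 read by HTRF (620/670 nm, excitation 330 nm) after 60 min with detection reagents at rt. Duplicate, three experiments, carbachol as reference.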

[8] = Chemical stability of the compound in PBS buffer at pH 7.4 after 48 hrs by HPLC analysis; format: physicochemical; details: pH 7.4, 48 h
In short: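 Compound at 100 μM final (from 10 mM stock) in PBS pH 7.4 at 22 ± 1 °C; samples taken at 0, 24 and 48 h, mixed with acetonitrile/1% aq TFA 2:8, analysed by RP-HPLC at 220 nm.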

[9] = biological target: T1, Muscarinic acetylcholine receptor M2 (Homo sapiens); assay: as §1, with “of 10” for “of 1”; format: functional, cell-based; in short: as §2
[10] = biological target: T2, Muscarinic acetylcholine receptor M2; assay: as §1, with “of 10” for “of 1”; format: functional, cell-based; in short: as §2
[11] = biological target: T2, Muscarinic acetylcholine receptor M2; assay: Displacement of [3H]UNSW-MK259 from human muscarinic acetylcholine receptor M2 expressed in CHOK9 cells after 3 hrs by liquid scintillation counting assay; format: cell-based
[12] = biological target: T1, Muscarinic acetylcholine receptor M2 (Homo sapiens); assay: Binding affinity to human muscarinic acetylcholine receptor M2 expressed in CHOK9 cell suspension at Kd in presence of 500-fold excess atropine after 2 hrs by liquid scintillation counting assay relative to control; details: tested as the 3H-labelled form
[13] = biological target: T2, Muscarinic acetylcholine receptor M2; assay: Displacement of [3H]NMS from human muscarinic acetylcholine receptor M2 expressed in CHOK9 cells after 3 hrs by liquid scintillation counting assay; format: cell-based; details: read-out: pKi (converted)
[14] = biological target: T1, Muscarinic acetylcholine receptor M2 (Homo sapiens); assay: Binding affinity to human muscarinic acetylcholine receptor M2 expressed in CHOK9 cell suspension after 2 hrs by liquid scintillation counting assay; details: tested as the 3H-labelled form
[15] = biological target: T2, Muscarinic acetylcholine receptor M2; assay: Displacement of [3H]UR-AP060 from human muscarinic acetylcholine receptor M2 expressed in CHOK9 cell homogenate after 3 hrs by liquid scintillation counting assay
[16] = biological target: T1, Muscarinic acetylcholine receptor M2 (Homo sapiens); assay: Antagonist activity at human muscarinic acetylcholine receptor M2 expressed in HEK293 cells coexpressing HA tagged Galpha-protein qi5 assessed as inhibition of 0.3 uM carbachol-induced IP1 accumulation preincubated for 30 mins followed by carbachol addition measured after 1 hr by HTRF assay; format: functional, cell-based; in short: as §2

Compound: CCC(=O)NCc1cc(C(=O)NCCNC(=O)CCc2cn(CCCCC3CCN(CC(=O)N4c5ccccc5NC(=O)c5ccccc54)CC3)cn2)cc(C(=O)NCCNC(=O)CCc2cn(CCCCC3CCN(CC(=O)N4c5ccccc5NC(=O)c5ccccc54)CC3)cn2)c1.O=C(O)C(F)(F)F.O=C(O)C(F)(F)F.O=C(O)C(F)(F)F.O=C(O)C(F)(F)F
- inhibition [1]: Dose-dependent effect
- IC50 [2]: 174 nM
- K [3]: 0.011 min⁻¹
- Ki [4]: 0.468 nM
- Ki [5]: 22.9 nM
- Ki [6]: 15.5 nM
- Activity [7]: inactive
- Stability [8]: Stable
- inhibition [9]: Dose-dependent effect
- IC50 [10]: 263 nM
- Ki [11]: 0.107 nM
- Activity [12]: < 15%
- Ki [13]: 0.407 nM
- Bmax (disintegrations/minute) [14]: 1800
- Ki [15]: 1.05 nM
- inhibition [16]: Dose-dependent effect
- pKb [16]: 7.36
